Source: ChEMBL document CHEMBL2086299, “Melanogenesis inhibitory and fibroblast proliferation accelerating effects of noroleanane- and oleanane-type triterpene oligoglycosides from the flower buds of Camellia japonica” (2012)

Tests used:
[1] = Induction of proliferation of neonatal skin fibroblasts assessed as protein content per well at 20 uM after 48 hrs […] relative to control; assay type: functional, Homo sapiens, Skin fibroblast
Outline: (§1)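 Normal human neonatal skin fibroblasts NB1RGB seeded 5.0 × 10^4 cells/well in 96-well plates. Exposed 48 h to compound (DMSO, final 0.1%). Cellular protein content determined by BCA protein assay and expressed as % of vehicle control.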

[2] = Induction of proliferation of neonatal skin fibroblasts assessed as protein content per well at 5 uM after 48 hrs by […] relative to control; assay type: functional, Homo sapiens, Skin fibroblast; outline: as §1
[3] = Induction of proliferation of neonatal skin fibroblasts assessed as protein content per well at 10 uM after 48 hrs by […] relative to control; assay type: functional, Homo sapiens, Skin fibroblast; outline: as §1
[4] = Induction of proliferation of neonatal skin fibroblasts assessed as WST-8 formazan accumulation per well at 20 uM after 48 hrs by WST-8 assay relative to control; assay type: functional, Homo sapiens, Skin fibroblast
Outline: (§2)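 Normal human neonatal skin fibroblasts NB1RGB (DMEM 1 g/L glucose, 10% FBS, 37 °C, 5% CO2) seeded 5.0 × 10^4 cells/well in 96-well plates. Incubated 48 h with compound (DMSO, final 0.1%). Water-soluble WST-8 formazan read at 450 nm (ref 655 nm) and expressed as % of vehicle control.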

[5] = Induction of proliferation of neonatal skin fibroblasts assessed as WST-8 formazan accumulation per well at 5 uM after 48 hrs by WST-8 assay relative to control; assay type: functional, Homo sapiens, Skin fibroblast; outline: as §2
[6] = Induction of proliferation of neonatal skin fibroblasts assessed as WST-8 formazan accumulation per well at 10 uM after 48 hrs by WST-8 assay relative to control; assay type: functional, Homo sapiens, Skin fibroblast; outline: as §2
[7] = Inhibition of melanogenesis in theophylline-stimulated mouse B16-4A5 cells at 10 uM after 72 hrs by microplate reader; assay type: functional; parameters: scale not given: the % may be the effect or the level left
Outline: (§3)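 B16 melanoma 4A5 cells seeded 2.0 × 10^4 cells/well in 24-well plates and cultured 24 h. Then 72 h with compound plus 1 mM theophylline (DMSO, final 0.1%). Cells trypsin/EDTA-harvested, washed, lysed in 1 M NaOH (80 °C, 30 min). Lysate melanin read by OD at 405 nm (ref 655 nm). Inhibition (%) = [(A − B)/A] × 100 versus vehicle. Mean ± SEM, n = 4.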

[8] = Inhibition of melanogenesis in theophylline-stimulated mouse B16-4A5 cells at 20 uM after 72 hrs by microplate reader; assay type: functional; parameters: scale not given: the % may be the effect or the level left; outline: as §3
[9] = Inhibition of melanogenesis in theophylline-stimulated mouse B16-4A5 cells at 5 uM after 72 hrs by microplate reader; assay type: functional; parameters: scale not given: the % may be the effect or the level left; outline: as §3
[10] = Antiproliferative activity against mouse B16-4A5 cells at 10 uM after 72 hrs by WST-8 assay; assay type: functional
Outline: (§4)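 Murine B16 melanoma 4A5 cells (DMEM 4.5 g/L glucose, 10% FBS) seeded 5.0 × 10^4 cells/well in 96-well plates and cultured 24 h. Then 72 h with 1 mM theophylline plus compound (DMSO, final 0.1%). Cells washed with PBS, WST-8 formazan read at 450 nm (ref 655 nm). Inhibition (%) = [(A − B)/A] × 100 versus vehicle. Mean ± SEM, n = 4.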

[11] = Antiproliferative activity against mouse B16-4A5 cells at 5 uM after 72 hrs by WST-8 assay; assay type: functional; outline: as §4
[12] = Antiproliferative activity against mouse B16-4A5 cells at 20 uM after 72 hrs by WST-8 assay; assay type: functional; outline: as §4
[13] = Inhibition of melanogenesis in theophylline-stimulated mouse B16-4A5 cells at 40 uM after 72 hrs by microplate reader; assay type: functional; parameters: scale not given: the % may be the effect or the level left; outline: as §3
[14] = Induction of proliferation of neonatal skin fibroblasts assessed as protein content per well at 50 uM after 48 hrs by […] relative to control; assay type: functional, Homo sapiens, Skin fibroblast; outline: as §1
[15] = Induction of proliferation of neonatal skin fibroblasts assessed as WST-8 formazan accumulation per well at 50 uM after 48 hrs by WST-8 assay relative to control; assay type: functional, Homo sapiens, Skin fibroblast; outline: as §2

| SMILES | Activity [1] | Activity [2] | Activity [3] | Activity [4] | Activity [5] | Activity [6] | Activity [7] | Activity [8] | Activity [9] | Activity [10] | Activity [11] | Activity [12] | Activity [13] | Activity [14] | Activity [15] |
| --- | --- | --- | --- | --- | --- | --- | --- | --- | --- | --- | --- | --- | --- | --- | --- |
| O.O=C1O[C@H]([C@@H](O)CO)C(O)=C1OP(=O)([O-])[O-].[Mg+2] | 117.4% | 112.8% | 109.6% | 122.8% | 109.2% | 123.7% | – | – | – | – | – | – | – | – | – |
| CC1(C)CC[C@]2(O)[C@H](O)C[C@]3(C)C(=CC[C@@H]4[C@@]5(C)CC[C@H](O[C@@H]6O[C@H](C(=O)O)[C@@H](O)[C@H](O[C@@H]7O[C@H](CO)[C@H](O)[C@H](O)[C@H]7O[C@@H]7O[C@H](CO)[C@@H](O)[C@H](O)[C@H]7O)[C@H]6O[C@@H]6O[C@H](CO)[C@H](O)[C@H](O)[C@H]6O)C(C)(C)[C@@H]5CC[C@]43C)[C@@H]2C1 (relative stereo) | 114.9% | 113.9% | 110.6% | 116.2% | 108.3% | 110% | 16.7% | 23.3% | 21.9% | 4.3% | 1.9% | 13.3% | – | – | – |
| CC1(C)CC[C@]2(C=O)[C@H](O)C[C@]3(C)C(=CC[C@@H]4[C@@]5(C)CC[C@H](O[C@@H]6O[C@H](C(=O)O)[C@@H](O)[C@H](O[C@@H]7O[C@H](CO)[C@H](O)[C@H](O)[C@H]7O[C@@H]7O[C@H](CO)[C@@H](O)[C@H](O)[C@H]7O)[C@H]6O[C@@H]6O[C@H](CO)[C@H](O)[C@H](O)[C@H]6O)C(C)(C)[C@@H]5CC[C@]43C)[C@@H]2C1 (relative stereo) | 110% | 120.4% | 120.3% | 102.2% | 102.1% | 102.5% | 16.3% | 91.6% | -19.7% | 55% | 17.4% | 52.8% | – | – | – |
| OC[C@H]1O[C@@H](Oc2ccc(O)cc2)[C@H](O)[C@@H](O)[C@@H]1O [ARBUTIN] | – | – | – | – | – | – | -0.1% | 13.3% | – | – | – | – | 18% | – | – |
| CC1(C)CC[C@]2(O)C(=O)C[C@]3(C)C(=CC[C@@H]4[C@@]5(C)CC[C@H](O[C@@H]6O[C@H](C(=O)O)[C@@H](O)[C@H](O[C@@H]7O[C@H](CO)[C@H](O)[C@H](O)[C@H]7O[C@@H]7O[C@H](CO)[C@@H](O)[C@H](O)[C@H]7O)[C@H]6O[C@H]6O[C@@H](CO)[C@@H](O)[C@@H](O)[C@@H]6O)C(C)(C)C5CC[C@]43C)[C@@H]2C1 (stereo not given in full) [CAMELLIOSIDE A] | 113.8% | 120.8% | 126.9% | 113.6% | 114.6% | 114.3% | 36% | 74.9% | 12.1% | 5.1% | -3.8% | 19.7% | – | – | – |
| CC(=O)O[C@@H]1[C@H](O)[C@@H](O)[C@H](O[C@H]2[C@H](O[C@H]3CC[C@]4(C)[C@H]5CC=C6[C@@H]7CC(C)(C)CC[C@]7(O)C(=O)C[C@@]6(C)[C@]5(C)CC[C@H]4C3(C)C)O[C@H](C(=O)O)[C@@H](O)[C@@H]2O[C@@H]2O[C@H](CO)[C@H](O)[C@H](O)[C@H]2O[C@@H]2O[C@H](CO)[C@@H](O)[C@H](O)[C@H]2O)O[C@@H]1CO [CAMELLIOSIDE B] | 130.1% | 122.3% | 130% | 132.1% | 111.5% | 121.5% | 64.6% | 95% | 33.1% | 26% | 11.9% | 49% | – | – | – |
| CC1(C)CC[C@]2(CO)[C@H](O)C[C@]3(C)C(=CC[C@@H]4[C@@]5(C)CC[C@H](O[C@@H]6O[C@H](C(=O)O)[C@@H](O)[C@H](O[C@@H]7O[C@H](CO)[C@H](O)[C@H](O)[C@H]7O[C@@H]7O[C@H](CO)[C@@H](O)[C@H](O)[C@H]7O)[C@H]6O[C@@H]6O[C@H](CO)[C@H](O)[C@H](O)[C@H]6O)C(C)(C)[C@@H]5CC[C@]43C)[C@@H]2C1 [CAMELLIOSIDE D] | 94.7% | 110.7% | 113.1% | 108.6% | 107.6% | 98.6% | -6.2% | 8.3% | 0.3% | 16.3% | 16.1% | 29.5% | – | – | – |
| C/C=C(/C)C(=O)O[C@H]1CC(C)(C)C[C@H]2C3=CC[C@@H]4[C@@]5(C)CC[C@H](O[C@@H]6O[C@H](C(=O)O)[C@@H](O)[C@H](O[C@@H]7O[C@H](CO)[C@H](O)[C@H](O)[C@H]7O[C@@H]7O[C@@H](C)[C@H](O)[C@@H](O)[C@H]7O)[C@H]6O[C@@H]6O[C@H](CO)[C@@H](O)[C@H](O)[C@H]6O)C(C)(C)[C@@H]5CC[C@@]4(C)[C@]3(C)[C@@H](O)[C@@H](O)[C@@]12CO [SASANQUASAPONIN III] | – | – | 48.6% | – | – | 16.6% | – | – | – | – | – | – | – | 48.8% | 16.8% |
| C/C=C(\C)C(=O)O[C@H]1CC(C)(C)C[C@H]2C3=CC[C@@H]4[C@@]5(C)CC[C@H](O[C@@H]6O[C@H](C(=O)O)[C@@H](O)[C@H](O[C@@H]7O[C@H](CO)[C@H](O)[C@H](O)[C@H]7O[C@@H]7O[C@@H](C)[C@H](O)[C@@H](O)[C@H]7O)[C@H]6O[C@@H]6O[C@H](CO)[C@@H](O)[C@H](O)[C@H]6O)C(C)(C)[C@@H]5CC[C@@]4(C)[C@]3(C)[C@@H](O)[C@@H](O)[C@@]12CO [SASANQUASAPONIN II] | – | – | 53.9% | – | – | 16.8% | – | – | – | – | – | – | – | 48.9% | 16.5% |
| CCC/C=C\C(=O)O[C@H]1CC(C)(C)C[C@H]2C3=CC[C@@H]4[C@@]5(C)CC[C@H](O[C@@H]6O[C@H](C(=O)O)[C@@H](O)[C@H](O[C@@H]7O[C@H](CO)[C@H](O)[C@H](O)[C@H]7O[C@@H]7O[C@@H](C)[C@H](O)[C@@H](O)[C@H]7O)[C@H]6O[C@@H]6O[C@H](CO)[C@@H](O)[C@H](O)[C@H]6O)C(C)(C)[C@@H]5CC[C@@]4(C)[C@]3(C)[C@@H](O)[C@@H](O)[C@@]12CO [SASANQUASAPONIN I] | – | – | 71.5% | – | – | 34.9% | – | – | – | – | – | – | – | 44.8% | 16.4% |
| C/C=C(\C)C(=O)O[C@H]1[C@H](OC(=O)/C(C)=C/C)[C@]2(CO)[C@H](O)[C@H](O)[C@]3(C)C(=CC[C@@H]4[C@@]5(C)CC[C@H](O[C@@H]6O[C@H](C(=O)O)[C@@H](O)[C@H](O[C@@H]7O[C@H](CO)[C@H](O)[C@H](O)[C@H]7O[C@@H]7O[C@@H](C)[C@H](O)[C@@H](O)[C@H]7O)[C@H]6O[C@@H]6O[C@H](CO)[C@@H](O)[C@H](O)[C@H]6O)C(C)(C)[C@@H]5CC[C@]43C)[C@@H]2CC1(C)C [YUCHASAPONIN A] | – | – | 45.3% | – | – | 16.6% | – | – | – | – | – | – | – | 49.4% | 16.8% |
